pIC50: −log10 of the molar value. Converted amounts (≈) assume the structure as drawn.
Tests used:
[1] = molecular target: Mitogen-activated protein kinase 10 (Homo sapiens, UniProt P53779); assay: Inhibition of JNK3 by TR-FRET assay
Outline: (§1)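 IC50s were determined at a single fixed ATP concentration, and each value is the mean of at least three independent experiments.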

[2] = molecular target: Mitogen-activated protein kinase 9 (Homo sapiens, UniProt P45984); assay: Inhibition of JNK2 by TR-FRET assay; outline: as §1
[3] = molecular target: Mitogen-activated protein kinase 8 (Homo sapiens, UniProt P45983); assay: Inhibition of JNK1 by TR-FRET assay; outline: as §1
[4] = Oxidative metabolic stability in mouse liver microsomes assessed as compound remaining after 30 mins; type: ADME, Microsome; conditions: read-out: Stability
Outline: (§2)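 Liver microsomes, mouse or human, were incubated with the compound for 30 min under oxidative conditions. The read-out is the percent of parent compound remaining.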

[5] = Oxidative metabolic stability in human liver microsomes assessed as compound remaining after 30 mins; type: ADME, Microsome; conditions: read-out: Stability; outline: as §2
[6] = Solubility of the compound; type: physicochemical
[7] = Metabolic stability in mouse liver microsomes assessed as compound remaining after 60 mins in presence of UDPGA; type: ADME, Microsome; conditions: read-out: Stability
[8] = Metabolic stability in human liver microsomes assessed as compound remaining after 60 mins in presence of UDPGA; type: ADME, Microsome; conditions: read-out: Stability
[9] = Apparent permeability from apical to basolateral side in MDCK2 cells at 5 uM after 120 mins; type: ADME, cell-based, Canis lupus familiaris, MDCK-II; conditions: dog, MDCK
[10] = Efflux ratio, permeability from apical to basolateral side to basolateral to apical side in MDR1 expressing MDCK2 cells at 5 uM after 120 mins; type: ADME, cell-based, Canis lupus familiaris; conditions: dog, mdck-ii, 2 h
[11] = Selectivity ratio of IC50 for JNK1 to IC50 for JNK3

Mitogen-activated protein kinase 9, sequence (P45984 whole entry): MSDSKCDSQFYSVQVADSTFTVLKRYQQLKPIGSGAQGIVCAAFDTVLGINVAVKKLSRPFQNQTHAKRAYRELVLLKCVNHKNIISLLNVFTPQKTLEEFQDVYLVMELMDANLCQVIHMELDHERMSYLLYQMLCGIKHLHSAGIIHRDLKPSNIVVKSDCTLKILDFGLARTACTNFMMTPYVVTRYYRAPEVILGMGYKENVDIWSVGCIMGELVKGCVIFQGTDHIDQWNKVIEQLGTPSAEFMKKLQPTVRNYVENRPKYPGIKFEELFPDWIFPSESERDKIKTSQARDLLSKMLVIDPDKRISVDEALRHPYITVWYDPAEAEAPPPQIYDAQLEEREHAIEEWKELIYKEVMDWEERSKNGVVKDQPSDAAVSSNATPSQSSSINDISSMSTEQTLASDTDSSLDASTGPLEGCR
Mitogen-activated protein kinase 8, sequence (P45983 whole entry): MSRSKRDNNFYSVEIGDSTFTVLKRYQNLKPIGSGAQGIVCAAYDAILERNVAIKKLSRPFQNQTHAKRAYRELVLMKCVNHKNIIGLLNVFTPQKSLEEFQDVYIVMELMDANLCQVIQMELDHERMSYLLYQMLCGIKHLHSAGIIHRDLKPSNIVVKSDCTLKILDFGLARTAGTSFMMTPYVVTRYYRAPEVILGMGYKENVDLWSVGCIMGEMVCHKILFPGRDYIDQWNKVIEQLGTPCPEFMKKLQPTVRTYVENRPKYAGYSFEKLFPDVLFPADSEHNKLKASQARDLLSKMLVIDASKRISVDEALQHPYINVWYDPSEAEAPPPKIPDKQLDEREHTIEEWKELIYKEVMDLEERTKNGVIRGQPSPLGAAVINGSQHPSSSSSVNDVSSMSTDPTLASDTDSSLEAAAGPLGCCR
Mitogen-activated protein kinase 10, sequence (P53779 whole entry): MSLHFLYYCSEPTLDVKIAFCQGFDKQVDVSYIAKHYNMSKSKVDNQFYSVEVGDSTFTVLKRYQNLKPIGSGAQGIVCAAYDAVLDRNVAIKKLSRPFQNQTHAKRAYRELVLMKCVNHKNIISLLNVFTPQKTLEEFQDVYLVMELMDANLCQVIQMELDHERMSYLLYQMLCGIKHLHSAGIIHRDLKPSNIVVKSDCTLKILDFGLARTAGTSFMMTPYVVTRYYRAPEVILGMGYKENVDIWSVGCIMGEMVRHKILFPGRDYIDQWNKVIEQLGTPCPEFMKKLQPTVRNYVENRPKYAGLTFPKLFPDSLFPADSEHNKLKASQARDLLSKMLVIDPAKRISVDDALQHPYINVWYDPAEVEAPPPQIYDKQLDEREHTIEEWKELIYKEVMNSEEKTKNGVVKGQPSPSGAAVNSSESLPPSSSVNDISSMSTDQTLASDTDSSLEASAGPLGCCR

Row | Compound | pIC50 [1] | pIC50 [2] | pIC50 [3] | remaining at 0.5 h [4] | remaining at 0.5 h [5] | solubility [6] | remaining at 1 h [7] | remaining at 1 h [8] | Papp A→B at 2 h, 5 µM [9] | Ratio [10] | Ratio IC50 [11]
1 | c1ccc2cc(-n3cnnc3-c3ccncc3)ccc2c1 | 5.35 | 4.72 | < 4.30 | 76% | 100% | 35 µM (≈ 9.53 µg/mL) | 87% | 100% | 30.6 ×10⁻⁶ cm/s |  | 
2 | Clc1nnc(-c2ccncc2)n1-c1ccc2ccccc2c1 | 4.52 | < 4.30 | < 4.30 |  |  | 78 µM (≈ 23.9 µg/mL) |  |  |  |  | 
3 | c1ccc2cc(-c3ncncc3-c3ccncc3)ccc2c1 | 5.38 | 4.74 | < 4.30 | 0% | 29% |  |  |  |  |  | 
4 | S=c1[nH]nc(-c2ccnc(Br)c2)n1-c1ccc2ccccc2c1 | < 4.30 | < 4.30 | < 4.30 |  |  | 35 µM (≈ 13.4 µg/mL) |  |  |  |  | 
5 | c1ccc2cc(-c3nnnn3-c3ccncc3)ccc2c1 | < 4.30 | < 4.30 | < 4.30 | 0% | 16% |  |  |  |  |  | 
6 | FC(F)(F)c1nnc(-c2ccncc2)n1-c1ccc2ccccc2c1 | < 4.30 | < 4.30 | < 4.30 |  |  | 15 µM (≈ 5.1 µg/mL) |  |  |  |  | 
7 | c1ccc2cc(-c3n[nH]cc3-c3ccncc3)ccc2c1 | 6.61 | 6.06 | 5.15 | 1% | 52% |  | 100% | 73% | 16.9 ×10⁻⁶ cm/s | 1.14 | 
8 | c1ccc2cc(-c3[nH]ncc3-c3ccncc3)ccc2c1 |  |  |  |  |  |  |  |  |  |  | 20
9 | S=c1[nH]nc(-c2ccncc2)n1-c1cnc2ccccc2c1 | < 4.30 | < 4.30 | < 4.30 |  |  | 100 µM (≈ 30.5 µg/mL) |  |  |  |  | 
10 | c1ccc2cc(-n3nnnc3-c3ccncc3)ccc2c1 | 4.31 | < 4.30 | < 4.30 |  |  | 15 µM (≈ 4.1 µg/mL) |  |  |  |  | 
11 | Nc1cc(-c2n[nH]c(=S)n2-c2ccc3ccccc3c2)ccn1 | 5.99 | 6.30 | 4.61 |  |  | 100 µM (≈ 31.9 µg/mL) |  |  |  |  | 
12 | Cc1cc(-c2n[nH]c(=S)n2-c2cnc3ccccc3c2)ccn1 | < 4.30 | < 4.30 | < 4.30 |  |  | 100 µM (≈ 31.9 µg/mL) |  |  |  |  | 
13 | c1ccc2cc(-c3[nH]nnc3-c3ccncc3)ccc2c1 | 6.44 | 5.91 | 5.16 | 2% | 44% |  |  |  | 15.2 ×10⁻⁶ cm/s |  | 
14 | c1ccc2cc(-n3nccc3-c3ccncc3)ccc2c1 | 5.91 | 5.31 | < 4.30 | 11% | 58% |  |  |  |  |  | 
